Data reported in ChEMBL document CHEMBL3112409, “A novel class of ion displacement ligands as antagonists of the αIIbβ3 receptor that limit conformational reorganization of the receptor” (Bioorg Med Chem Lett, 2014).
The source made the active and inactive calls. The calls are words filed in the database; no cut-off is given here. Positions of bridges follow the written chain, without caps; N, C: chain ends. Non-standard residues stand in square brackets, D forms with d. Residues, ends and D or L forms follow the SMILES beside them. hArg = N=C(N)NCCCC[C@H](N)C(=O)O; Mpa = O=C(O)CCS

Tests used:
[1] = Antiplatelet activity in platelet (unknown origin) assessed as inhibition of platelet aggregation; format: functional, cell-based
[2] = biological target: T1, Integrin alpha-IIb/beta-3 (Homo sapiens) (UniProt P05106+P08514); assay: Inhibition of […] receptor (unknown origin) assessed as inhibition of platelet adhesion at 100 uM
[3] = biological target: T1, Integrin alpha-IIb/beta-3 (Homo sapiens); assay: Inhibition of […] receptor (unknown origin) assessed as inhibition of platelet adhesion at 1 uM
[4] = Kinetic solubility of the compound at pH 6.6 by CLND method; format: physicochemical; conditions: buffer
Liver microsome [5] = assay: Intrinsic clearance in rat liver microsomes; format: ADME
[6] = Thermodynamic solubility of the compound at pH 12 by CLND method; format: physicochemical; conditions: buffer
In short: (§1)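 Triplicate solubility measurements in aqueous buffer at the pH named in each line. Quantified by chemiluminescent nitrogen detection (CLND) and reported in μg/mL. An LC method was also run alongside.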

[7] = Thermodynamic solubility of the compound at pH 6.6 by CLND method; format: physicochemical; conditions: buffer; in short: as §1
hERG (KCNH2) = hERG (KCNH2) (Homo sapiens, UniProt Q12809); assay: Inhibition of human ERG channel at 25 uM
[8] = Kinetic solubility of the compound at pH 7.4 by CLND method; format: physicochemical; conditions: buffer
[9] = Kinetic solubility of the compound at pH 8.5 by CLND method; format: physicochemical; conditions: buffer
[10] = Thermodynamic solubility of the compound at pH 8.5 by CLND method; format: physicochemical; conditions: buffer; in short: as §1
[11] = Kinetic solubility of the compound at pH 12 by CLND method; format: physicochemical; conditions: buffer
[12] = Metabolic stability in mouse plasma after 60 mins; format: ADME, cell-free; conditions: read-out: Stability
In short: (§2)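 Stability in mouse plasma run in triplicate; percent remaining read at 15, 60 and 120 min.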

[13] = Metabolic stability in mouse plasma after 15 mins; format: ADME, cell-free; conditions: read-out: Stability; in short: as §2
[14] = Thermodynamic solubility of the compound at pH 7.4 by CLND method; format: physicochemical; conditions: buffer; in short: as §1
[15] = Intrinsic clearance in mouse liver microsomes; format: ADME, Microsome
[16] = Metabolic stability in mouse plasma after 120 mins; format: ADME, cell-free; conditions: read-out: Stability; in short: as §2
[17] = biological target: Integrin alpha-V/beta-3 (Homo sapiens) (UniProt P05106+P06756); assay: Antagonist activity at alphaVbeta3 receptor (unknown origin); format: protein-complex assay
[18] = Fraction unbound in plasma (unknown origin); format: ADME, cell-free
Liver microsome [19] = assay: Intrinsic clearance in human liver microsomes; format: ADME
In short: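 Liver microsomal stability run in parallel for mouse, rat and human microsomes. Intrinsic clearance reported in μL/min/mg protein, with microsomal half-life in min.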

[20] = Fraction unbound in whole blood (unknown origin); format: ADME, tissue-based
[21] = Metabolic stability in mouse hepatocytes assessed as compound remaining after 120 mins; format: ADME, cell-based, Hepatocyte; conditions: read-out: Stability
[22] = biological target: T1, Integrin alpha-IIb/beta-3 (Homo sapiens); assay: Inhibition of […] receptor (unknown origin) assessed as inhibition of platelet adhesion at 50 uM
[23] = Cmax in dog at 26.5 mg/kg, iv; format: ADME, organism-based, Canis lupus familiaris; design: dose 26.5 mg/kg, route intravenous; conditions: in vivo
[24] = AUC (infinity) in dog at 26.5 mg/kg, iv; format: ADME, organism-based, Canis lupus familiaris; design: time infinity, dose 26.5 mg/kg, route intravenous; conditions: plasma
[25] = Elimination half life in dog at 26.5 mg/kg, po; format: ADME, organism-based, Canis lupus familiaris; design: dose 26.5 mg/kg, route oral; conditions: in vivo, read-out: beta t1/2
[26] = Tmax in dog at 26.5 mg/kg, iv; format: ADME, organism-based, Canis lupus familiaris; design: dose 26.5 mg/kg, route intravenous; conditions: in vivo
[27] = AUC (infinity) in dog at 53 mg/kg, po; format: ADME, organism-based, Canis lupus familiaris; design: time infinity, dose 53 mg/kg, route oral; conditions: plasma
[28] = Terminal elimination rate constant in dog at 26.5 mg/kg, iv; format: ADME, organism-based, Canis lupus familiaris; design: dose 26.5 mg/kg, route intravenous; conditions: in vivo
[29] = AUC (infinity) in dog at 26.5 mg/kg, po; format: ADME, organism-based, Canis lupus familiaris; design: time infinity, dose 26.5 mg/kg, route oral; conditions: plasma
[30] = Oral bioavailability in dog at 26.5 to 53 mg/kg; format: ADME, organism-based, Canis lupus familiaris; conditions: in vivo
[31] = Elimination half life in dog at 26.5 mg/kg, iv; format: ADME, organism-based, Canis lupus familiaris; design: dose 26.5 mg/kg, route intravenous; conditions: in vivo, read-out: beta t1/2
[32] = Volume of distribution in dog at 26.5 mg/kg, iv; format: ADME, organism-based, Canis lupus familiaris; design: dose 26.5 mg/kg, route intravenous; conditions: in vivo
[33] = Elimination half life in dog at 53 mg/kg, po; format: ADME, organism-based, Canis lupus familiaris; design: dose 53 mg/kg, route oral; conditions: in vivo, read-out: beta t1/2
[34] = Cmax in dog at 53 mg/kg, po; format: ADME, organism-based, Canis lupus familiaris; design: dose 53 mg/kg, route oral; conditions: in vivo
[35] = Cmax in dog at 26.5 mg/kg, po; format: ADME, organism-based, Canis lupus familiaris; design: dose 26.5 mg/kg, route oral; conditions: in vivo
[36] = Clearance in dog at 26.5 mg/kg, iv; format: ADME, organism-based, Canis lupus familiaris; design: dose 26.5 mg/kg, route intravenous; conditions: in vivo
[37] = Tmax in dog at 53 mg/kg, po; format: ADME, organism-based, Canis lupus familiaris; design: dose 53 mg/kg, route oral; conditions: in vivo
[38] = Tmax in dog at 26.5 mg/kg, po; format: ADME, organism-based, Canis lupus familiaris; design: dose 26.5 mg/kg, route oral; conditions: in vivo
[39] = Clearance in dog at 53 mg/kg, po; format: ADME, organism-based, Canis lupus familiaris; design: dose 53 mg/kg, route oral; conditions: in vivo
[40] = Terminal elimination rate constant in dog at 26.5 mg/kg, po; format: ADME, organism-based, Canis lupus familiaris; design: dose 26.5 mg/kg, route oral; conditions: in vivo
Canis familiaris [41] = assay: Volume of distribution in dog at 53 mg/kg, po; format: ADME, organism-based, Canis lupus familiaris; design: dose 53 mg/kg, route oral; conditions: in vivo
Canis familiaris [42] = assay: Volume of distribution in dog at 26.5 mg/kg, po; format: ADME, organism-based, Canis lupus familiaris; design: dose 26.5 mg/kg, route oral; conditions: in vivo
[43] = Clearance in dog at 26.5 mg/kg, po; format: ADME, organism-based, Canis lupus familiaris; design: dose 26.5 mg/kg, route oral; conditions: in vivo
[44] = Terminal elimination rate constant in dog at 53 mg/kg, po; format: ADME, organism-based, Canis lupus familiaris; design: dose 53 mg/kg, route oral; conditions: in vivo
[45] = biological target: T1, Integrin alpha-IIb/beta-3 (Homo sapiens); conditions: 10 uM

Sequence of hERG (KCNH2) (Q12809 whole entry): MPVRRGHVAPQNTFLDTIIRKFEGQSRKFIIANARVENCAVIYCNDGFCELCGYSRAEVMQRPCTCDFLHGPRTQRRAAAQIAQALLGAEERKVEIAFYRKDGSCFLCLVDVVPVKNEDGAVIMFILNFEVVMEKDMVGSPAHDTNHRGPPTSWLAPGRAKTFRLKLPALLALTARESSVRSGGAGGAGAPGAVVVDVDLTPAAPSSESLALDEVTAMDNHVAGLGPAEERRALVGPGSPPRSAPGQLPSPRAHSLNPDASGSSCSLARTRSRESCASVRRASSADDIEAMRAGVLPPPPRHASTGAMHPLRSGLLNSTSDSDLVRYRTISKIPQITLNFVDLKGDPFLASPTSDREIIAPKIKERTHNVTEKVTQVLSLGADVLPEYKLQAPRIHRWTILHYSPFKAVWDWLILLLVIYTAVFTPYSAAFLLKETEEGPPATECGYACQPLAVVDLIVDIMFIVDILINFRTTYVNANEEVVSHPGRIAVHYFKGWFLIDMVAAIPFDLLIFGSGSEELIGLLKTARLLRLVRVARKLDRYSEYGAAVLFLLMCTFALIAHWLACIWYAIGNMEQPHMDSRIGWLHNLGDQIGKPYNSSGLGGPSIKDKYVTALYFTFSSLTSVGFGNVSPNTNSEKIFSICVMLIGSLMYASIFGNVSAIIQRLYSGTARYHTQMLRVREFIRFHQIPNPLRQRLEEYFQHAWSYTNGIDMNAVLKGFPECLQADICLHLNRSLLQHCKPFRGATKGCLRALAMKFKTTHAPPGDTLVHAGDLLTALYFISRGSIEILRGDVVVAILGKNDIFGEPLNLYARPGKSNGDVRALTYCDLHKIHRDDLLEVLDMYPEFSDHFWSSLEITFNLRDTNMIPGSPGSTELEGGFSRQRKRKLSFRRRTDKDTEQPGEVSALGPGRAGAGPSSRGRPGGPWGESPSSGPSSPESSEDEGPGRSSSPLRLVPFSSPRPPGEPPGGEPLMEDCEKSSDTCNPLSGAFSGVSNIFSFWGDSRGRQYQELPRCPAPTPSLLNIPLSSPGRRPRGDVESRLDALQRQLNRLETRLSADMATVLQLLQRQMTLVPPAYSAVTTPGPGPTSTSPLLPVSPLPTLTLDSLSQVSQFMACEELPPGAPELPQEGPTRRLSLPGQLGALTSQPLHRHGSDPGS

## CCc1nn2c(=O)cc(N3CCOCC3)nc2s1
[1]
  IC50: 49 µM
[2]
  inhibition: 20%

## N=C(N)NCCCC[C@@H]1NC(=O)CCSSC[C@@H](C(N)=O)NC(=O)[C@@H]2CCCN2C(=O)[C@H](Cc2c[nH]c3ccccc23)NC(=O)[C@H](CC(=O)O)NC(=O)CNC1=O [EPTIFIBATIDE] ([Mpa][hArg]GDWPC-NH2; disulfide 1-7)
[1]
  IC50: 0.012 µM

## NCC(=O)Nc1cc(O)cc(-c2nn3c(=O)cc(N4CCNCC4)nc3s2)c1
[1]
  IC50: 0.1 µM
[3]
  inhibition: 69%

## O=c1cc(N2CCNCC2)nc2sc(-c3ccccc3)nn12
[1]
  IC50: 3 µM
[2]
  inhibition: 56%

## NCC(=O)Nc1cccc(-c2nn3c(=O)cc(N4CCNCC4)nc3s2)c1
[4]
  Kinetic_solubility: 35.8 µg/mL
Liver microsome [5]
  CLH: 2.83 µL/min/mg
[6]
  Therm_solubility: > 400 µg/mL
[3]
  inhibition: 83%
[7]
  Therm_solubility: 41.8 µg/mL
hERG (KCNH2)
  inhibition at 25 µM: < 5%
[8]
  Kinetic_solubility: 34.6 µg/mL
[9]
  Kinetic_solubility: 36.1 µg/mL
[10]
  Therm_solubility: 46.2 µg/mL
[11]
  Kinetic_solubility: 43.4 µg/mL
[12]
  remaining at 1 h: 93.3%
[13]
  remaining at 0.25 h: 97.5%
[14]
  Therm_solubility: 28 µg/mL
[15]
  CLH: 0.684 µL/min/mg
[16]
  remaining at 2 h: 84.5%

## NCC(=O)Nc1cncc(-c2nn3c(=O)cc(N4CCNCC4)nc3s2)c1 [ZALUNFIBAN]
[4]
  Kinetic_solubility: > 57.8 µg/mL
[1]
  IC50: 0.045 µM
[6]
  Therm_solubility: > 400 µg/mL
[17]
  Activity: inactive
[3]
  inhibition: 93%
[7]
  Therm_solubility: 340.4 µg/mL
hERG (KCNH2)
  inhibition at 25 µM: < 5%
[18]
  Fu: > 30%
[8]
  Kinetic_solubility: > 57.8 µg/mL
[9]
  Kinetic_solubility: > 57.8 µg/mL
Liver microsome [19]
  CLH: 23.2 µL/min/mg
[10]
  Therm_solubility: > 400 µg/mL
[11]
  Kinetic_solubility: > 57.8 µg/mL
[12]
  remaining at 1 h: 99.5%
[13]
  remaining at 0.25 h: 100%
[14]
  Therm_solubility: 239.5 µg/mL
[20]
  Fu: > 85%
[16]
  remaining at 2 h: 91.7%
[21]
  remaining at 2 h: > 95%

## CCc1nn2c(=O)cc(N3CCN(C)CC3)nc2s1
[1]
  IC50: > 100 µM
[2]
  inhibition: 35%

## O=C(O)CNc1cccc(-c2nn3c(=O)cc(N4CCNCC4)nc3s2)c1
[1]
  IC50: 2 µM
[22]
  inhibition: 78%

## O=C(O)c1cccc(-c2nn3c(=O)cc(N4CCNCC4)nc3s2)c1
[1]
  IC50: 80 µM
[22]
  inhibition: 37%

## CC(C)(C)c1nn2c(=O)cc(N3CCNCC3)nc2s1
[1]
  IC50: 4 µM
[22]
  inhibition: 35%

## CCc1nn2c(=O)c(F)c(N3CCNCC3)nc2s1
[1]
  IC50: 8.3 µM
[2]
  inhibition: 41%

## NCC(=O)Nc1cc(-c2nn3c(=O)cc(N4CCNCC4)nc3s2)ccn1
[1]
  IC50: 0.033 µM
[3]
  inhibition: 98%

## CCc1nn2c(=O)cc(N3CCNCC3)nc2s1
[1]
  IC50: 4 µM
[23]
  Cmax: 28800 ng/mL
[24]
  AUC(0-inf): 28000 ng·h/mL
[25]
  half-life: 2.45 h
[26]
  Tmax: 0.175 h
[27]
  AUC(0-inf): 47200 ng·h/mL
[28]
  k el: 0.000113 s⁻¹
[29]
  AUC(0-inf): 27200 ng·h/mL
[30]
  bioavailability: 92%
[31]
  half-life: 1.7 h
[32]
  Vd: 2.37 L/kg
[33]
  half-life: 1.82 h
[34]
  Cmax: 11900 ng/mL
[35]
  Cmax: 7800 ng/mL
[36]
  clearance: 15.9 mL/min/kg
[37]
  Tmax: 0.5 h
[38]
  Tmax: 0.555 h
[39]
  CL/F: 18.7 mL/min/kg
[40]
  k el: 8e-05 s⁻¹
Canis familiaris [41]
  Vd: 2.9476 L/kg
Canis familiaris [42]
  Vd: 3.4669 L/kg
[43]
  CL/F: 16.8 mL/min/kg
[44]
  k el: 0.000107 s⁻¹

## CCCCS(=O)(=O)N[C@@H](Cc1ccc(OCCCCC2CCNCC2)cc1)C(=O)O
[45]
  inhibition: 88%

## NCC(=O)Nc1cc(CO)cc(-c2nn3c(=O)cc(N4CCNCC4)nc3s2)c1
[1]
  IC50: 0.075 µM
[3]
  inhibition: 89%

## C[C@H](N)C(=O)Nc1cccc(-c2nn3c(=O)cc(N4CCNCC4)nc3s2)c1
[1]
  IC50: 5.87 µM
[2]
  inhibition: 66%

## O=C(O)c1ccc(-c2nn3c(=O)cc(N4CCNCC4)nc3s2)cc1
[1]
  IC50: 6.5 µM
[22]
  inhibition: 49%

## CCc1nn2c(=O)cc(N3CCCCC3)nc2s1
[1]
  IC50: > 100 µM
[2]
  inhibition: 23%
